# High-throughput results deposited in PubChem by Sanford-Burnham Center for Chemical Genomics.
# Only a sample is shown.
# Apaf1 activ – human Apaf-1 activation. activity change, negative = activation, % at 20 µM. O14727. Apaf-1 apoptosome caspase-3 activation, DEVD-Rh110 fluorescence; stronger effect = lower value. actives 0.31% (n = 330,000). AID 489031;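 active = activity change at or below -40% at 20 µM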
# Target sequence (O14727 whole entry, looked up): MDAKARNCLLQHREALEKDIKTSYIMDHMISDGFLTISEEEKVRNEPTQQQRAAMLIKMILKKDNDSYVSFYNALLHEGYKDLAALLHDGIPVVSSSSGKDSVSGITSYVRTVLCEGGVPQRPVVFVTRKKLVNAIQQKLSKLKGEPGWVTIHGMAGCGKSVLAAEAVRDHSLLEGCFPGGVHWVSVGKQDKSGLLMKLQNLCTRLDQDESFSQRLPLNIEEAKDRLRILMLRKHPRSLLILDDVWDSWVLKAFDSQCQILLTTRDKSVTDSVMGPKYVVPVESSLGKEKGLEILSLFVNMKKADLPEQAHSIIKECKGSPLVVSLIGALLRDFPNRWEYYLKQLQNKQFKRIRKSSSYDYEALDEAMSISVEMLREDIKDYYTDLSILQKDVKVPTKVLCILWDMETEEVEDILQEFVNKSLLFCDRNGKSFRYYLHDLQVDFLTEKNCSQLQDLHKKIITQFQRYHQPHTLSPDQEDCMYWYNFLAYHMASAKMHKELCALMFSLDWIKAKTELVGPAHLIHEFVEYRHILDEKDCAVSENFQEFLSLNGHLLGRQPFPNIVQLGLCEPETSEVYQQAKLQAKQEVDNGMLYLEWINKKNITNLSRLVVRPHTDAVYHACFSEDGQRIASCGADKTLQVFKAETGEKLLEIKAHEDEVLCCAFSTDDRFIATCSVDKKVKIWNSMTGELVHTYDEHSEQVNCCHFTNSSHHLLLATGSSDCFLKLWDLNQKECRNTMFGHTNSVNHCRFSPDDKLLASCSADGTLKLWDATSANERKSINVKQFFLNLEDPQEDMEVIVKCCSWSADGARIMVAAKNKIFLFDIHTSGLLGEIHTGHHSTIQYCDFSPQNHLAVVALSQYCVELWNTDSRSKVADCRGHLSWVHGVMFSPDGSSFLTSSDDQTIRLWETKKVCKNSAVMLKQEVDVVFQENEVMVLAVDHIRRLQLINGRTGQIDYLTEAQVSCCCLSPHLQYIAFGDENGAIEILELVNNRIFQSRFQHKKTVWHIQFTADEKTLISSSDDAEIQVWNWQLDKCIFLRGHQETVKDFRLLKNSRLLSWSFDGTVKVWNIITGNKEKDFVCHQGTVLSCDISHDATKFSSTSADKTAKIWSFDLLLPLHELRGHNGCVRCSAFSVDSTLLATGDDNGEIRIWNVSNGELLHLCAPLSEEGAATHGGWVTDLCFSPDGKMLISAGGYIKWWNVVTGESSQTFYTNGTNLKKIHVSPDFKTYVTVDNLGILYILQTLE
#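 Material: reconstituted apoptosome of Apaf-1, cytochrome c, caspase-9, procaspase-3; times: 30 min preincubation, 50 min reaction, room temperature; measured by: fluorescence, 540 nm emission, 480 nm excitation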
# Rh110 act interf – counter-screen for Apaf-1 activators: fluorescence interference | AID 504616 | fluorescence interference (activity change), % at 20 µM, hits read low | Rh110 fluorescence interference, quenched caspase reaction, Ex480/Em540 | shares compounds with Apaf1 activ | 980 tested, under 10 active;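 active = mean activity change at or below -40% when tested at 20 µM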
# Apaf-1 act conf – confirmation of human Apaf-1 activators | shares compounds with Apaf1 activ | reconstituted apoptosome caspase-3 activity, DEVD-Rh110 fluorescence; stronger effect = lower value | activity change, negative = activation, % at 20 µM | actives 5% (n = 980);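 active = mean activity change at or below -40%, meaning activation of 40% or more, at 20 µM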
# Fluor interf act – Apaf-1 activator counter-screen fluorescence artifact. shares compounds with Apaf1 activ. fluorescence interference counterscreen, Apaf-1 activator assay. EC50, µM. 55 tested, under 10 active. AID 588592; call rule not given here
# An asterisk follows results filed as active; x = no result given.
SMILES,Apaf1 activ,Rh110 act interf,Apaf-1 act conf,others
S=C(Nc1ccc2nsnc2c1)N1CCCC1,98,x,x,
Nc1cccnc1Sc1cccc(Cl)c1,76,x,x,
CN(Cc1c(F)cccc1Cl)C(=O)c1ccc(COc2ccccc2)cc1,53,x,x,
Cc1c(C(=O)Nc2ccc(S(=O)(=O)N(C)C3CCN(C)CC3)cc2)oc2ccccc12,53,x,x,
Cc1cc(C)nc(NC(=O)CSc2nc3ccccc3o2)n1,-71*,0,13,
COc1ccc(OC)c(Nc2cc3ccccc3c(=O)[nH]2)c1,97,x,x,
CCOc1ccc(NS(=O)(=O)c2cc(C(=O)NCCCN3CCOCC3)ccc2C)cc1,65,x,x,
O=C(NCCCn1ccnc1)C1c2ccccc2Oc2ccccc21,-417*,-3,8,
S=c1nc[nH]c2nc[nH]c12,2,x,x,
COc1ccc2nc(C)cc(N/N=C/c3ccc(F)cc3)c2c1,50,x,x,
O=C(COC(=O)c1cccc(Cl)c1)NCCN1C(=O)CSC1=O,-46*,4,3,
C#CCOCCOCCOCCNc1nc(N2CCN(C(=O)[C@H]([C@@H](C)CC)n3cc([C@@H](N)Cc4ccc(O)cc4)nn3)CC2)nc(N2CCN(C(=O)[C@H](CCCCN)n3cc([C@@H](N)CO)nn3)CC2)n1,52,x,x,
CCOCCCn1c(SCC(=O)Nc2cc(C(C)(C)C)nn2-c2ccccc2)nc2ccccc2c1=O,40,x,x,
CCC(C)(C)c1ccc(OCCCC[n+]2ccc(C)cc2)c(C(C)(C)CC)c1,48,x,x,
Nc1nn2c(-c3ccccc3)cc(=O)[nH]c2c1N=Nc1ccc(O)cc1,41,x,x,
CCN(CC(=O)Nc1ccc2c(c1)OCCO2)S(=O)(=O)c1ccc(C)cc1,-78*,-6,11,
CCN(CC(=O)Nc1ccccc1C(F)(F)F)C(=O)c1ccccc1SCC(=O)N1CCCC1,43,x,x,
CCCC(=O)N1c2ccccc2[C@@H](N(C(C)=O)c2ccccc2)C[C@H]1C,-55*,0,12,
CCN1C(=NCCc2ccccn2)N[C@@H](c2cccc(C(F)(F)F)c2)C(C(=O)OC)=C1C,-114*,13,9,
O=C1Cc2ccccc2C(=O)N1OCc1ccc(Cl)cc1,95,x,x,
Oc1c(Br)cc(/C=N/NC(=S)NCc2ccco2)cc1Br,-329*,0,14,
CC(C)(C)c1cc(C(=O)N/N=C/c2ccc(-c3ccccc3[N+](=O)[O-])o2)n[nH]1,42,x,x,
COc1cccc(-c2sc3ccc(OC)cc3c2-c2ccc(OCCN3CCCC3)cc2)c1,70,x,x,
Fc1ccc(-[n+]2nc(Nc3ccccc3)sc2-c2c3ccccc3cc3ccccc23)cc1,42,x,x,
C#CCOCCOCCOCCNc1nc(N2CCN(C(=O)CCCCCCCCCCNC(=O)[C@H](CCC(=O)O)n3cc(CCCCCN)nn3)CC2)nc(N2CCN(C(=O)CCCCCCCCCCNC(=O)[C@@H]([C@H](C)O)n3cc(C)nn3)CC2)n1,51,x,x,
SMILES,Apaf1 activ,Rh110 act interf,Apaf-1 act conf,others
CCOc1cc(/C=C2/C(=O)N(c3ccccc3)N=C2C)ccc1OC(=O)c1cccs1,69,x,x,
COc1ccc(O[C@H]2C=C[C@@H](c3ccccc3)O[C@@H]2CO/N=C(\C)CCN2CCc3nc(-c4ccccc4)c(-c4ccccc4)cc3C2)cc1,48,x,x,
C=CCNC(=O)C1(S(=O)(=O)c2ccccc2)CC=CC1,-384*,-2,8,
O=C(O)c1ccccc1-c1ccc(/C=c2\sc3nc4cc(Br)cnc4n3c2=O)o1,72,x,x,
O=S(=O)(/N=C/N1CCOCC1)c1ccc(Cl)cc1,43,x,x,
CCN1CCN(CCNC(=O)c2ccc3nc(-c4cccc(C)c4)c(-c4cccc(C)c4)nc3c2)CC1,47,x,x,
CCN1/C(=C/C=C/c2oc3ccc4ccccc4c3[n+]2CC)Oc2ccc3ccccc3c21,76,x,x,
CN(C)c1ccc(N/C=C/C(=O)C(C)(C)C)cc1,53,x,x,
CC(Oc1ccc2c(-c3ccccc3)cc(=O)oc2c1)C(=O)NCC1CCC(C(=O)O)CC1 (stereo unspecified),-1,x,x,
O=C1c2ccccc2-c2onc3c(N4CCN(CCO)CC4)cc(N4CCN(C(=O)c5ccco5)CC4)c1c23,52,x,x,
Fc1cccc(CCN2CCNC[C@H]2Cc2cccc3ccccc23)c1,43,x,x,
Cc1ccc(C(=O)NCCN2C3=NC[C@H](C)N3C[C@H]2Cc2ccc(O)cc2)cc1Br,-440*,0,8,
COc1ccc(N)c2c1OCCC2=O,87,x,x,
Nc1ccc(N2CCCCC2)c2nonc12,97,x,x,
Cc1ccsc1C=Nc1ccc(O)cc1,94,x,x,
CC(C)(C)c1ccc(C(=O)NNC(=S)NCc2ccco2)cc1,-41*,6,14,
COc1ccc(-c2cn(Cc3ccc4ccccc4c3)nn2)cc1,-123*,4,8,
CCCCCc1ccc(OCCCC[n+]2cccc(C)c2)c(CCCCC)c1,61,x,x,
Cn1c(CCN2CCCCC2)nc2cc(NC(=O)COc3ccccc3)ccc21,53,x,x,
CC(C)CC(=O)NC(NC(=S)Nc1sc2c(c1C#N)CCCC2)C(Cl)(Cl)Cl (stereo unspecified),-215*,5,34,
CCC[C@@H](CN1CCC[C@H]1CN1C(N)=NC[C@@H]1Cc1ccccc1)N1C[C@@H]([C@H](C)CC)N(CCc2ccc(Cl)c(Cl)c2)C1=N,67,x,x,
CCOC(=O)N1CCN(c2ccc([N+](=O)[O-])cc2)CC1,-142*,7,5,
COc1ccc(C2=C(CN(C)C)C(c3ccccc3)c3ccccc3O2)cc1 (stereo unspecified),12,x,x,
N#CC1=C2SCN(Cc3ccccc3)CN2C(=O)CC1c1cccs1 (stereo unspecified),78,x,x,
CN1C(=O)CC(Nc2cccc3cccc(N)c23)C1=O (stereo unspecified),54,x,x,
SMILES,Apaf1 activ,Rh110 act interf,Apaf-1 act conf,others
CCN1CCN(Cc2ccc(NC(=O)c3cc(NC(=O)C4=NN(c5ccccc5)C(=O)C4)cc(OC)c3)cc2C(F)(F)F)CC1,51,x,x,
Nc1c(C(=O)NCc2ccc(F)cc2)c2nc3ccccc3nc2n1CCCN1CCOCC1,59,x,x,
CCCCCCc1cc2cc(-c3nnc(-c4ccccc4OC)o3)c(=O)oc2cc1O,62,x,x,
Cc1cc(Nc2cccc(Cl)c2)nc(NCc2ccccc2)n1,43,x,x,
COCCNC(=O)c1c(N)n(-c2ccccc2)c2nc3ccccc3nc12,81,x,x,
COCCCOc1cc(NCc2ccccc2)c2ncn(C(C)C)c2c1,41,x,x,
CC(/C=C\c1cccnc1)=C/C(=O)O,-84*,-2,-46*,Fluor interf act=>100
Cc1ccc(C(=O)NC2(O)C(=O)c3ccccc3C2=O)cc1C,97,x,x,
COc1ccc(S(=O)(=O)Nc2cccc3c2O[C@H](CN(C)Cc2ccccc2)[C@@H](C)CN([C@H](C)CO)C3=O)cc1,53,x,x,
O=C(CSc1cn[nH]n1)Nc1nc2ccccc2s1,-285*,-2,11,
CC(C)Cc1nnc(NC(=O)C2CSC3(C)CCC(=O)N23)s1 (stereo unspecified),-83*,6,13,
O=C(/C=C/c1ccc([N+](=O)[O-])cc1)/C=C/c1ccco1,43,x,x,
COc1ccc(C2C(C#N)=C(N)Oc3n[nH]c(-c4ccccn4)c32)c(OC)c1OC (stereo unspecified),-508*,7,19,
CCN(CC)c1nc(OCCNC(=O)Nc2ccccc2)nc(N(CC)CC)n1,-52*,-2,17,
CC[C@H](C)[C@@H](C(=O)NCCCCCCCCCCC(=O)N1CCN(C(=O)OC(C)(C)C)CC1)n1cc(CCCCN=C(NC(=O)OC(C)(C)C)NC(=O)OC(C)(C)C)nn1,56,x,x,
COc1ccc(C[C@H]2CN3C(=NC[C@@H]3C(C)C)N2CCNC(=O)c2ccc(C)c(Br)c2)cc1,47,x,x,
CN1CCN(C2=C(NS(=O)(=O)c3ccccc3)C(=O)c3ccccc3C2=O)CC1,79,x,x,
